KCC2 mod – modulates chloride dependent transport by human KCC2. AID 1456. KCC2 cells, thallium flux FluoZin-2 fluorescence. Q9H2X9. 2.2% of 190,000 active. B-score of Tl+ flux slope (higher = more flux/activation; lower = inhibition) at 10 µM;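 active = thallium flux slope and its plate-corrected score both differing from the plate sample mean at a set confidence after two filtering rounds, in either direction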;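 note: slope of fluorescence scaled to starting intensity during 10 to 20 s after thallium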
STAT1 act – increases IFN-gamma driven STAT1 reporter signal. NIH 3T3 STAT1-luciferase reporter, luminescence; 100% = IFN-gamma alone, no compound. activation (% of control), % at 5.5 µM. 2.6% of 200,000 active;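 active = activation above the screen-wide mean activation plus 3 SD, cut at about 130% in these data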
STAT1 inh – inhibitors of IFN-gamma induced STAT1 signaling; NIH 3T3 STAT1-luciferase reporter, luminescence; inhibition, % at 5.5 µM; 0.35% of 200,000 active; AID 920;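 active = inhibition above a set limit, the mean inhibition across all tested compounds plus 3 SD, cut at about 34% in these data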
STAT3 act – increases IL-6 driven STAT3 reporter signal | U3A cells, IL-6 STAT3-luciferase reporter, luminescence; 100% = signal with IL-6 EC80 alone | activation (% of control), % at 5.6 µM | 0.91% of 190,000 active;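 active = activation above the screen-wide mean of compound activation plus 3 SD, cut at about 130% in these data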
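Detection: reporter luminescence signal / Assay system: STAT1-lacking human U3A cells, STAT3 luciferase reporter / Incubation: compound pre-incubation 1 h before IL-6, then 6 h stimulation at 37 °C / Control set: IL-6-only high control / Read-out: % activation relative to IL-6 control / Probe or stimulus: Interleukin-6, 33 ng/mL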
HSV augment – HSV replication enhancement; maximum fold increase; HSV replication augmentation in cells, fold increase; 0.005% of 220,000 active; in the data active = maximum fold increase above about 1.5; inconclusive = no clear call, values can overlap the other calls; tested in PC3 cells
STAT3 inh-1 – STAT3 signaling inhibition | U3A cells, IL-6 STAT3-luciferase reporter, luminescence; host cell line lacks STAT1 | inhibition, % at 5.5 µM | 0.89% of 190,000 active | AID 862;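 active = inhibition above the mean inhibition across all screened compounds plus 3 SD, cut at about 44% in these data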
STAT3 inh-2 – confirmation of STAT3 signaling inhibitors; shares compounds with STAT3 inh-1; U3A cells, IL-6 STAT3 luciferase reporter, luminescence; cell line lacks STAT1; inhibition, % at 5.7 µM; 45% of 1,200 active; AID 1265;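 active = inhibition above the hit cutoff computed for the primary STAT3 screen, cut at about 44% in these data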
NFkB inh STAT3ct – counter-screen for STAT3 inhibitors: NF-kappaB inhibition. shares compounds with STAT3 inh-1. HEK293T NF-kB luciferase reporter, TNF-alpha induced. inhibition, % at 5.7 µM. 36% of 1,200 active. AID 1308;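 active = inhibition above the mean of solvent-only control wells plus 3 SD, cutoff set per campaign, cut at about 13% in these data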
STAT1 inh 2 – inhibits STAT1, counter-screen to STAT3 inhibitors. NIH 3T3 STAT1-luciferase reporter, IFN-gamma induced, luminescence. 27% of 1,200 active. shares compounds with STAT3 inh-1. inhibition, % at 5.7 µM;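 active = inhibition above the mean plus 3 SD of solvent-only control wells, limit set per screening run, cut at about 16% in these data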
Each line names hits and unclear results; the compound was inactive in the other large screens (follow-up assays come after a bar, where shown). Hits are enriched below; roughly 5.5% of the tested compounds scored in any of these assays.

N#Cc1ccc(-c2ccccc2)nc1SCC(=O)c1cccc(Cl)c1	none
COC(=O)c1ccc(-c2nc3cc(N)ccc3o2)cc1	STAT3 inh-1 59 | STAT3 inh-2 inactive | NFkB inh STAT3ct inactive | STAT1 inh 2 inactive
CC(C)(C)c1ccc(NC(=O)COc2ccc(-n3ccnc3)cc2)cc1	none (no result: KCC2 mod)
Cc1csc(N/N=C/c2ccccn2)n1	STAT3 inh-1 53 | STAT3 inh-2 inactive | NFkB inh STAT3ct inactive | STAT1 inh 2 inactive
O=C(Nc1ccc(Cl)cc1)C1=Cc2cc(Cl)ccc2OC1	none
N#Cc1ccc(CN2CCN(C(=O)c3ccccc3)CC2)c(Cl)c1	none
CCc1ccc(NC(=O)c2cc(C(C)C)on2)cc1	STAT3 inh-1 48 | STAT3 inh-2 inactive | NFkB inh STAT3ct inactive | STAT1 inh 2 inactive
O=C(CSc1nnc(-c2cccnc2)s1)Nc1ccnc2ccccc12	STAT3 inh-1 72 | STAT3 inh-2 82 | NFkB inh STAT3ct 22 | STAT1 inh 2 18
CCCn1c(N)cc(=O)n(CCC)c1=O	none
COc1ccccc1C(=O)Nc1nc(-c2ccc(S(=O)(=O)N3CCOCC3)cc2)cs1	STAT3 inh-1 76 | STAT3 inh-2 74 | NFkB inh STAT3ct 20 | STAT1 inh 2 20
Cc1ccc(Cl)cc1NC(=O)CCN1C(=O)C2C3CCC(C3)C2C1=O (stereo unspecified)	none
Cc1ccc2nc(-c3cc(N)cc(N)c3)oc2c1	STAT3 inh-1 43 | STAT3 inh-2 inactive | NFkB inh STAT3ct inactive | STAT1 inh 2 inactive
CC1CN(CC(=O)Nc2ccccc2Sc2ccccc2)CC(C)O1 (stereo unspecified)	none
Cc1cc(N2CCCCC2)nc(NCc2ccccc2)n1	STAT3 inh-1 46.1 | STAT3 inh-2 inactive | NFkB inh STAT3ct inactive | STAT1 inh 2 21.0
O=C(NC1CCCCCCC1)c1cc(COc2ccc3ncccc3c2)on1	STAT3 inh-1 79 | STAT3 inh-2 75 | NFkB inh STAT3ct 27 | STAT1 inh 2 17
O=C(CC(=O)N/N=C/c1ccc(O)cc1)N/N=C/c1ccc(O)cc1	none (no result: STAT1 act, STAT1 inh, STAT3 act, STAT3 inh-1)
COC(=O)c1ccc(C(=O)OC)c(NC(=S)N2CCCC(C)C2)c1 (stereo unspecified)	none
CCn1c(SCC(=O)N2CCN(C(=O)c3ccco3)CC2)nnc1C(C)C	none
CCOC(=O)N1CCC(Nc2ncnc3c2cnn3-c2ccc(C)cc2C)CC1	STAT3 inh-1 64 | STAT3 inh-2 49 | NFkB inh STAT3ct 14 | STAT1 inh 2 inactive
COc1ccc(/C=N/NC(=O)c2[nH]c3ccc(Br)cc3c2-c2ccccc2)c(C(=O)O)c1OC	none (no result: STAT1 act, STAT1 inh, STAT3 act, STAT3 inh-1)
Cc1nn(C)c(C)c1CN(C)S(=O)(=O)c1ccc2ccccc2c1	STAT3 inh-1 78 | STAT3 inh-2 80 | NFkB inh STAT3ct 30 | STAT1 inh 2 24
Cc1sc2ncnc(N3CCN(CCOc4ccc(Cl)cc4)CC3)c2c1C	STAT3 inh-1 76 (no result: KCC2 mod) | STAT3 inh-2 77 | NFkB inh STAT3ct 25 | STAT1 inh 2 20
COc1ccccc1C(=O)NC(=S)N1CCCc2ccccc21	none (no result: KCC2 mod)
O=C(NC1CCN(Cc2ccccc2)CC1)c1ccc2c(c1)[nH]c(=O)n2Cc1ccc(F)cc1	STAT3 inh-1 47 | STAT3 inh-2 51 | NFkB inh STAT3ct 17 | STAT1 inh 2 inactive
CNc1ccccc1C(C)(C)c1cc(-c2ccc(F)cc2)no1	STAT3 inh-1 46 | STAT3 inh-2 51 | NFkB inh STAT3ct inactive | STAT1 inh 2 inactive
O=S(=O)(/C=C/c1ccccc1)N1CCN(Cc2ccc3c(c2)OCO3)CC1	none
N/C(CSc1ccc(Cl)cc1)=N\NC(=O)c1ccncc1	none
Fc1cccc(F)c1/C=C/c1ccc2ccccc2n1	STAT3 inh-1 56.2 | STAT3 inh-2 inactive | NFkB inh STAT3ct 23.0 | STAT1 inh 2 inactive
CC(=O)Nc1ccc(C(=O)OCC(=O)c2cccc([N+](=O)[O-])c2)cc1	none
CCCOC(=O)c1ccc(OCC(O)Cn2c(C)nc3ccccc32)cc1 (stereo unspecified)	STAT3 inh-1 60.6 (no result: HSV augment) | STAT3 inh-2 62.8 | NFkB inh STAT3ct 20.1 | STAT1 inh 2 22.7
O=C(Nc1nnc(SCc2ccc(F)cc2)s1)c1ccc2ncsc2c1	none
Cc1ccc(-c2cc3c(N=O)c4ccccc4c-3n[nH]2)cc1	STAT3 inh-1 117 (no result: KCC2 mod) | STAT3 inh-2 98 | NFkB inh STAT3ct 80 | STAT1 inh 2 inactive
Cc1nc(C)c(C(=O)NCc2ccc(Cl)cc2)o1	none (no result: KCC2 mod)
O=[N+]([O-])c1ccc(N/N=C/c2sc(N3CCOCC3)nc2-c2ccccc2)c(S(=O)(=O)Nc2ccc(Cl)cc2)c1	HSV augment inconclusive, STAT3 inh-1 81 | STAT3 inh-2 71 | NFkB inh STAT3ct 48 | STAT1 inh 2 54
CCN(CC)c1ccc2cc(-c3nc4ccccc4[nH]3)c(=O)oc2c1	HSV augment inconclusive, STAT3 inh-1 98.7 (no result: KCC2 mod) | STAT3 inh-2 76.0 | NFkB inh STAT3ct 49.5 | STAT1 inh 2 16.7
Clc1ccc2ncc(-c3nnnn3-c3ccccc3)c(-c3ccccc3)c2c1	STAT3 inh-1 61 | STAT3 inh-2 44 | NFkB inh STAT3ct inactive | STAT1 inh 2 inactive
COC(=O)c1nn(-c2ccccc2)c(Cl)c1/C=N/OCc1ccc(C)cc1	none (no result: KCC2 mod)
CC(/C=N\NC(=O)Cn1c(C)nc2ccccc21)=C\c1ccccc1	STAT3 inh-1 70 (no result: HSV augment) | STAT3 inh-2 69 | NFkB inh STAT3ct 15 | STAT1 inh 2 17
O=C(/C=C/c1cccc([N+](=O)[O-])c1)NCCSCc1ccc(Cl)cc1	none
COc1cc(S(=O)(=O)Nc2ccc3cn[nH]c3c2)ccc1Cl	none
O=C(CSc1cnc2ccccc2n1)c1ccc(F)cc1	HSV augment inconclusive, STAT3 inh-1 58 | STAT3 inh-2 inactive | NFkB inh STAT3ct inactive | STAT1 inh 2 inactive
C[C@H]1O[C@@H](O[C@H]2[C@@H](O)C[C@H](O[C@H]3[C@@H](O)C[C@H](O[C@H]4CC[C@@]5(C)[C@H](CC[C@@H]6[C@@H]5C[C@@H](O)[C@]5(C)[C@@H](C7=CC(=O)OC7)CC[C@]65O)C4)O[C@@H]3C)O[C@@H]2C)C[C@H](O)[C@@H]1O	STAT3 inh-1 86.9 | STAT3 inh-2 82.0 | NFkB inh STAT3ct inactive | STAT1 inh 2 inactive
CC(C)(CNC(=O)/C=C/c1ccc(F)cc1)CNC(=O)/C=C/c1ccc(F)cc1	none
CC(Oc1ccc(Cl)cc1Cl)C(=O)NCCC1=CCCCC1 (stereo unspecified)	none
O=C1CCCN1c1ccc(S(=O)(=O)N2CCC(c3ccccc3)CC2)cc1	STAT3 inh-1 69 | STAT3 inh-2 56 | NFkB inh STAT3ct inactive | STAT1 inh 2 inactive
O=C(Nc1nccs1)c1ccc(S(=O)(=O)NCC2CCCCC2)cc1	STAT3 inh-1 71.4 | STAT3 inh-2 54.9 | NFkB inh STAT3ct inactive | STAT1 inh 2 inactive

High-throughput results as filed in PubChem BioAssay.
